Legend:
HT-29 [1] = assay: Cytotoxicity against HT29 cells under hypoxic condition after 4 hrs; assay type: functional, cell-based; conditions: Homo sapiens, HT-29, 4 h
Procedure, shortened: (§1)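 HT29 or SiHa cells exposed to drug for 4 h in 96-well plates under anoxia (H2/Pd anaerobic chamber). IC50 determined.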

HT-29 [2] = assay: Ratio of IC50 for HT29 cells in aerobic condition to IC50 for HT29 cells in hypoxic condition after 4 hrs; assay type: functional, Homo sapiens
Procedure, shortened: (§2)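 Aerobic and anoxic (H2/Pd chamber) IC50s measured in the same experiment after 4 h exposure, HT29 or SiHa cells. Ratio computed as aerobic IC50/anoxic IC50.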

SiHa [3] = assay: Cytotoxicity against SiHa cells under hypoxic condition after 4 hrs; assay type: functional, cell-based; conditions: Homo sapiens; procedure, shortened: as §1
SiHa [4] = assay: Ratio of IC50 for SiHa cells in aerobic condition to IC50 for SiHa cells in hypoxic condition after 4 hrs; assay type: functional, Homo sapiens; procedure, shortened: as §2
HT-29 [5] = assay: Diffusion coefficient, D in aerobic HT29 multicellular layers; assay type: ADME, cell-based; conditions: human
Procedure, shortened: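 Drug flux measured through HT29 multicellular layers on Teflon support membranes under 95% O2 at 37 °C, 50 µM initial donor concentration. Donor and receiver levels fitted with a diffusion model. Layer thickness estimated from flux of internal standard urea.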

HT-29 [6] = assay: Drug penetration in anoxic HT29 cells assessed as penetration half distance; assay type: ADME, cell-based; conditions: human
HT-29 [7] = assay: Cell viability in anoxic HT29 cells assessed as drug level providing 10% surviving fraction by clonogenic assay; assay type: cell-based; conditions: human
[8] = Toxicity in ip dosed CD1 mouse; assay type: organism-based; conditions: in vivo
Procedure, shortened: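 Single i.p. doses given to homozygous nude CD-1 Foxn1nu mice, with the vehicle formulated per compound. Doses escalated in 1.33-fold increments. MTD was defined as the highest dose causing no mortality, no body weight loss >15% and no other severe morbidity in any of six mice.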

[9] = Cmax in CD1 mouse plasma at 421 umol/kg, ip; assay type: ADME, organism-based; design: dose 421 umol/kg, route intraperitoneal
Procedure, shortened: (§3)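 Single i.p. dose to homozygous nude CD-1 Foxn1nu mice, at 75 or 100% of MTD (MTD set by 1.33-fold dose steps; highest dose without death, >15% weight loss or severe morbidity in any of six mice). Total drug measured in plasma by HPLC. AUC, Cmax and terminal t½ derived noncompartmentally. Measured levels taken as free drug.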

[10] = Terminal half life in CD1 mouse plasma at 421 umol/kg, ip; assay type: ADME, organism-based; procedure, shortened: as §3
[11] = AUC (0 to infinity) in CD1 mouse plasma at 421 umol/kg, ip; assay type: ADME, organism-based; design: dose 421 umol/kg, time infinity, route intraperitoneal; procedure, shortened: as §3
HT-29 [12] = assay: Antitumor activity against HT29 tumor inoculated in CD1 nude mouse at 421 umol/kg, ip relative to control; assay type: functional, Homo sapiens
HT-29 [13] = assay: Antitumor activity against HT29 tumor inoculated in CD1 nude mouse at 421 umol/kg, ip administered 5 mins after gamma irradiation by excision assay relative to radiation alone; assay type: functional, Homo sapiens
Procedure, shortened: (§4)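 HT29 xenografts in nude CD-1 mice received 20 Gy γ radiation, then a single i.p. drug dose 5 min later, at 100% or 75% of MTD. Tumors excised 18 h afterwards, dissociated to single cells and plated for clonogens/g tumor. Hypoxic cell kill = log(clonogens/g, radiation only) − log(clonogens/g, radiation + drug).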

[14] = Cmax in CD1 mouse plasma at 562 umol/kg, ip; assay type: ADME, organism-based; design: dose 562 umol/kg, route intraperitoneal; procedure, shortened: as §3
[15] = AUC (0 to infinity) in CD1 mouse plasma at 562 umol/kg, ip; assay type: ADME, organism-based; design: dose 562 umol/kg, time infinity, route intraperitoneal; procedure, shortened: as §3
HT-29 [16] = assay: Antitumor activity against HT29 tumor inoculated in CD1 nude mouse at 562 umol/kg, ip administered 5 mins after gamma irradiation by excision assay relative to radiation alone; assay type: functional, Homo sapiens; procedure, shortened: as §4
[17] = Terminal half life in CD1 mouse plasma at 562 umol/kg, ip; assay type: ADME, organism-based; procedure, shortened: as §3
HT-29 [18] = assay: Antitumor activity against HT29 tumor inoculated in CD1 nude mouse at 562 umol/kg, ip relative to control; assay type: functional, Homo sapiens
[19] = Cmax in CD1 mouse plasma at 133 umol/kg, ip; assay type: ADME, organism-based; design: dose 133 umol/kg, route intraperitoneal; procedure, shortened: as §3
[20] = Terminal half life in CD1 mouse plasma at 133 umol/kg, ip; assay type: ADME, organism-based; procedure, shortened: as §3
[21] = AUC (0 to infinity) in CD1 mouse plasma at 133 umol/kg, ip; assay type: ADME, organism-based; design: dose 133 umol/kg, route intraperitoneal, time infinity; procedure, shortened: as §3
[22] = Cmax in CD1 mouse plasma at 316 umol/kg, ip; assay type: ADME, organism-based; design: dose 316 umol/kg, route intraperitoneal; procedure, shortened: as §3
[23] = Terminal half life in CD1 mouse plasma at 316 umol/kg, ip; assay type: ADME, organism-based; procedure, shortened: as §3
[24] = AUC (0 to infinity) in CD1 mouse plasma at 316 umol/kg, ip; assay type: ADME, organism-based; design: dose 316 umol/kg, time infinity, route intraperitoneal; procedure, shortened: as §3
HT-29 [25] = assay: Antitumor activity against HT29 tumor inoculated in CD1 nude mouse at 316 umol/kg, ip administered 5 mins after gamma irradiation by excision assay relative to radiation alone; assay type: functional, Homo sapiens; procedure, shortened: as §4
[26] = Cmax in CD1 mouse plasma at 750 umol/kg, ip; assay type: ADME, organism-based; design: dose 750 umol/kg, route intraperitoneal; procedure, shortened: as §3
[27] = Terminal half life in CD1 mouse plasma at 750 umol/kg, ip; assay type: ADME, organism-based; procedure, shortened: as §3
[28] = AUC (0 to infinity) in CD1 mouse plasma at 750 umol/kg, ip; assay type: ADME, organism-based; design: dose 750 umol/kg, time infinity, route intraperitoneal; procedure, shortened: as §3
HT-29 [29] = assay: Antitumor activity against HT29 tumor inoculated in CD1 nude mouse at 750 umol/kg, ip administered 5 mins after gamma irradiation by excision assay relative to radiation alone; assay type: functional, Homo sapiens; procedure, shortened: as §4
HT-29 [30] = assay: Antitumor activity against HT29 tumor inoculated in CD1 nude mouse at 1000 umol/kg, ip relative to control

| SMILES | IC50 (HT-29 [1]) | Ratio IC50 (HT-29 [2]) | IC50 (SiHa [3]) | Ratio IC50 (SiHa [4]) | D (HT-29 [5]) | Penetration half distance (HT-29 [6]) | Activity (HT-29 [7]) | MTD [8] | also measured |
| --- | --- | --- | --- | --- | --- | --- | --- | --- | --- |
| COCCc1n[n+]([O-])c2ccccc2[n+]1[O-] | 3.5 µM | 49 | 1.6 µM | 61 | 20.89 10^-7cm2/sec | 34 µm | 21.3 µM·h | 421 µmol/kg | Cmax [9]: 176 µM; half-life [10]: 18 min; AUC(0-inf) [11]: 113 µM·h; Activity (HT-29 [12]): 0.3%; Activity (HT-29 [13]): 0.8% |
| CCc1n[n+]([O-])c2ccc(OC)cc2[n+]1[O-] | 16.8 µM | 73 | 6.8 µM | 175 |  | 34 µm | 69.9 µM·h | 750 µmol/kg | Cmax [14]: 71.5 µM; AUC(0-inf) [15]: 138 µM·h; Activity (HT-29 [16]): 0.76% |
| CCc1n[n+]([O-])c2ccccc2[n+]1[O-] | 6.8 µM | 54 | 5.9 µM | 84 | 26.12 10^-7cm2/sec | 63 µm | 19.7 µM·h | 562 µmol/kg | Cmax [14]: 271 µM; half-life [17]: 11.2 min; AUC(0-inf) [15]: 146 µM·h; Activity (HT-29 [18]): 0.11%; Activity (HT-29 [16]): 0.89% |
| CCc1n[n+]([O-])c2ccc(OCCN3CCCCC3)cc2[n+]1[O-] | 1.5 µM | 254 | 1 µM | 302 |  | 34 µm | 6.8 µM·h | 178 µmol/kg | Cmax [19]: 9.8 µM; half-life [20]: 25 min; AUC(0-inf) [21]: 7.75 µM·h |
| CCc1n[n+]([O-])c2ccc(OCCN(C)C)cc2[n+]1[O-] | 1.3 µM | 307 | 0.8 µM | 374 |  | 34 µm | 5.1 µM·h | 562 µmol/kg | Cmax [9]: 55.5 µM; half-life [10]: 32.2 min; AUC(0-inf) [11]: 55.7 µM·h; Activity (HT-29 [12]): 0.23%; Activity (HT-29 [13]): 0.88% |
| CCc1n[n+]([O-])c2cc(OCCCN3CCOCC3)ccc2[n+]1[O-] | 3 µM | 147 | 1.3 µM | 181 |  | 34 µm | 7.1 µM·h | 421 µmol/kg | Cmax [22]: 30.1 µM; half-life [23]: 36 min; AUC(0-inf) [24]: 33 µM·h; Activity (HT-29 [25]): 0.98% |
| CCc1n[n+]([O-])c2ccc(OCCCN3CCOCC3)cc2[n+]1[O-] | 6.8 µM | 153 | 4.3 µM | 217 | 7.48 10^-7cm2/sec |  | 38.6 µM·h | 1000 µmol/kg | Activity (HT-29 [6]): 64 µM; Cmax [26]: 150 µM; half-life [27]: 34.8 min; AUC(0-inf) [28]: 162 µM·h; Activity (HT-29 [29]): 1.66%; Activity (HT-29 [30]): 0.14% |
